Measured values published in ChEMBL document CHEMBL1124370 (1989).
Active and inactive are the calls of the source. The calls are words filed in the database; no cut-off is given here.

Key:
Rattus norvegicus [1] = test: In vivo inhibition of galactitol accumulation in the sciatic nerves of ratat a dose of 51 mg/kg/day; NS=not significant; assay type: functional, organism-based; conditions: Sciatic nerve
Rattus norvegicus [2] = test: In vivo inhibition of galactitol accumulation in the diaphragm of rat at a dose of 51 mg/kg/day; assay type: functional
Rattus norvegicus [3] = test: […] inhibition of sorbitol accumulation in rat sciatic nerves at 10e-5 M concentration; assay type: functional, Sciatic nerve
Method in brief: (§1)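 Sciatic nerves were taken from male Sprague-Dawley rats (200–250 g) after CO2 euthanasia. Nerves were incubated 3 h at 37 °C under 95% air/5% CO2 in Hank's salts buffer, pH 7.4, with 50 mM glucose and (0–5)×10^-5 M compound, in triplicate. Nerve sorbitol was measured spectrofluorometrically in duplicate, and the read-out was % inhibition of sorbitol accumulation.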

[4] = target: Aldo-keto reductase family 1 member B1 (Bos taurus) (UniProt P16116); test: […] inhibition of aldose reductase in partially purified bovine lens preparation at 10e-6 M concentration
Method in brief: (§2)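 Enzyme partially purified from bovine lens by a published method, with the final chromatographic step omitted. Test compound was added at 1×10^-6 or 1×10^-7 M. Assays were run in duplicate, and the read-out was % inhibition of enzymatic activity.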

Rattus norvegicus [5] = test: In vivo inhibition of sorbitol accumulation in rat sciatic nerves at 10e-6 M concentration; assay type: functional, Sciatic nerve; method in brief: as §1
[6] = target: Aldo-keto reductase family 1 member B1 (Bos taurus) (UniProt P16116); test: […] inhibition of aldose reductase in partially purified bovine lens preparation at 10e-7 M concentration; method in brief: as §2
[7] = target: Aldo-keto reductase family 1 member B1 (Bos taurus) (UniProt P16116); test: Inhibition of aldose reductase in partially purified bovine lens preparation at 10e-7 M concentration
Method in brief: (§3)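 Aldose reductase partially purified from bovine lens, with the final chromatographic step of the earlier preparation omitted. Assay run in duplicate with test compound at 1 × 10^-6 M or 1 × 10^-7 M. Reported as % inhibition of enzymatic activity.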

[8] = target: Aldo-keto reductase family 1 member B1 (Bos taurus) (UniProt P16116); test: Inhibition of aldose reductase in partially purified bovine lens preparation at 10e-6 M.; method in brief: as §3
Rattus norvegicus [9] = test: In vivo inhibition of galactitol accumulation in the diaphragm of rat at a dose of 105 mg/kg/day; NS=not significant; assay type: functional, organism-based
Rattus norvegicus [10] = test: In vivo inhibition of galactitol accumulation in the sciatic nerves of rat at a dose of 105 mg/kg/day; NS=not significant; assay type: functional, organism-based; conditions: Sciatic nerve
Rattus norvegicus [11] = test: In vivo inhibition of galactitol accumulation in the sciatic nerves of rat at a dose of 56 mg/kg/day; NS=not significant; assay type: functional, organism-based; conditions: Sciatic nerve
Rattus norvegicus [12] = test: […] inhibition of sorbitol accumulation in rat sciatic nerves at 5*10e-6 M concentration; assay type: functional, Sciatic nerve; conditions: in the assay text read “In vitro” for “In vivo”
Method in brief: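 Sciatic nerves from male Sprague-Dawley rats (200–250 g), removed after CO2 euthanasia, incubated ex vivo for 3 h at 37 °C under 95% air/5% CO2 in Hank's salts buffer, pH 7.4, with 50 mM glucose and 5 × 10^-6 M test compound. Triplicate incubations; nerve sorbitol measured in duplicate by spectrofluorometric assay. Reported as % inhibition of sorbitol accumulation.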

Rattus norvegicus [13] = test: In vivo inhibition of sorbitol accumulation in rat sciatic nerves at 5*10e-5 M concentration; assay type: functional, Sciatic nerve; conditions: in the assay text read “In vitro” for “In vivo”; method in brief: as §1
Rattus norvegicus [14] = test: In vivo inhibition of galactitol accumulation in the diaphragm of rat. at a dose of 56 mg/kg/day; NS=not significant; assay type: functional, organism-based
Rattus norvegicus [15] = test: […] inhibition of sorbitol accumulation in rat sciatic nerves at 10e-6 M concentration; NS=not significant; assay type: functional; conditions: Sciatic nerve; method in brief: as §1
Rattus norvegicus [16] = test: In vivo inhibition of galactitol accumulation in the diaphragm of rat at a dose of 48 mg/kg/day; assay type: functional
Rattus norvegicus [17] = test: In vivo inhibition of galactitol accumulation in the sciatic nerves of rat at a dose of 48 mg/kg/day; NS=not significant; assay type: functional, organism-based; conditions: Sciatic nerve
Rattus norvegicus [18] = test: In vivo inhibition of galactitol accumulation in the diaphragm of rat. at a dose of 48 mg/kg/day; NS =not significant; assay type: functional, organism-based
Rattus norvegicus [19] = test: […] inhibition of sorbitol accumulation in rat sciatic nerves at 10e-5 M concentration; NS=not significant; assay type: functional; conditions: Sciatic nerve; method in brief: as §1
Rattus norvegicus [20] = test: In vivo inhibition of galactitol accumulation in the sciatic nerves of rat at a dose of 46 mg/kg/day; NS=not significant; assay type: functional, organism-based; conditions: Sciatic nerve
Rattus norvegicus [21] = test: In vivo inhibition of galactitol accumulation in the diaphragm of rat at a dose of 46 mg/kg/day; NS =not significant; assay type: functional, organism-based
Rattus norvegicus [22] = test: In vivo inhibition of galactitol accumulation in the sciatic nerves of rat at a dose of 100 mg/kg/day; assay type: functional; conditions: Sciatic nerve
Rattus norvegicus [23] = test: In vivo inhibition of galactitol accumulation in the diaphragm of rat at a dose of 100 mg/kg/day; assay type: functional
Rattus norvegicus [24] = test: In vivo inhibition of galactitol accumulation in the sciatic nerves of rat at a dose of 97 mg/kg/day; assay type: functional; conditions: Sciatic nerve
Rattus norvegicus [25] = test: In vivo inhibition of galactitol accumulation in the diaphragm of rat at a dose of 57 mg/kg/day; assay type: functional
Rattus norvegicus [26] = test: In vivo inhibition of galactitol accumulation in the diaphragm of rat at a dose of 97 mg/kg/day; assay type: functional
Rattus norvegicus [27] = test: In vivo inhibition of galactitol accumulation in the sciatic nerves of rat at a dose of 57 mg/kg/day; assay type: functional; conditions: Sciatic nerve
Rattus norvegicus [28] = test: In vivo inhibition of galactitol accumulation in the sciatic nerves of rat at a dose of 10 mg/kg/day; assay type: functional; conditions: Sciatic nerve
Rattus norvegicus [29] = test: In vivo inhibition of galactitol accumulation in the sciatic nerves of rat at a dose of 27 mg/kg/day; assay type: functional; conditions: Sciatic nerve
Rattus norvegicus [30] = test: In vivo inhibition of galactitol accumulation in the diaphragm of rat. at a dose of 27 mg/kg/day; assay type: functional
Rattus norvegicus [31] = test: In vivo inhibition of galactitol accumulation in the diaphragm of rat at a dose of 10 mg/kg/day; assay type: functional
Rattus norvegicus [32] = test: In vivo inhibition of galactitol accumulation in the diaphragm of rat. at a dose of 100 mg/kg/day; assay type: functional
Rattus norvegicus [33] = test: In vivo inhibition of galactitol accumulation in the sciatic nerves of rat at a dose of 26 mg/kg/day; assay type: functional; conditions: Sciatic nerve
Rattus norvegicus [34] = test: In vivo inhibition of galactitol accumulation in the diaphragm of rat. at a dose of 26 mg/kg/day; assay type: functional

Q: What does the source list for `COC(=O)N(CC(=O)O)C(=S)c1cccc2c(C(F)(F)F)c(OC)ccc12`?
A: inhibition (Rattus norvegicus [1]): inactive; inhibition in vivo at 51 mg/kg/day (Rattus norvegicus [2]): 80%; Inhibition (Rattus norvegicus [3]): 61%; inhibition [4]: 88%; Inhibition (Rattus norvegicus [5]): 36%; inhibition [6]: 29%

Q: Which inhibition [7] does the source give for `COc1ccc2c(C(=O)N(CC(=O)O)C(=O)OCC(C)(C)C)cccc2c1C(F)(F)F` here?
A: 18%

Q: And the inhibition [8]?
A: 64%

Q: What about the inhibition (Rattus norvegicus [9]) of the same compound?
A: inactive

Q: And the Inhibition (Rattus norvegicus [3])?
A: 37%

Q: What about the Inhibition (Rattus norvegicus [5]) of the same compound?
A: 28%

Q: What about the inhibition (Rattus norvegicus [10]) of the same compound?
A: inactive

Q: `COc1ccc2c(/C(=N/S(=O)(=O)C(F)(F)F)N(C)CC(=O)O)cccc2c1C(F)(F)F` was tested. Which inhibition (Rattus norvegicus [11]) did it give?
A: inactive

Q: And the Inhibition (Rattus norvegicus [12])?
A: 36%

Q: And the Inhibition (Rattus norvegicus [13])?
A: 71%

Q: And the inhibition (Rattus norvegicus [14])?
A: inactive

Q: What about the inhibition [4] of the same compound?
A: 94%

Q: What about the inhibition [6] of the same compound?
A: 69%

Q: What does the source list for `COC(=O)N(CC(=O)O)C(=O)c1cccc2c(C(F)(F)F)c(OC)ccc12`?
A: inhibition (Rattus norvegicus [15]): inactive; inhibition [7]: 82%; inhibition [8]: 97%; Inhibition (Rattus norvegicus [3]): 58%; inhibition in vivo at 48 mg/kg/day (Rattus norvegicus [16]): 54%

Q: What does the source list for `CCCOC(=O)N(CC(=O)O)C(=O)c1cccc2c(C(F)(F)F)c(OC)ccc12`?
A: inhibition (Rattus norvegicus [15]): inactive; inhibition (Rattus norvegicus [17]): inactive; inhibition [7]: 81%; inhibition [8]: 90%; Inhibition (Rattus norvegicus [3]): 62%; inhibition (Rattus norvegicus [18]): inactive

Q: Which inhibition (Rattus norvegicus [19]) does the source give for `COc1ccc2c(C(=O)N(CC(=O)O)C(=O)OC(C)C)cccc2c1C(F)(F)F` here?
A: inactive

Q: And the inhibition [7]?
A: 35%

Q: What about the inhibition (Rattus norvegicus [20]) of the same compound?
A: inactive

Q: And the inhibition (Rattus norvegicus [21])?
A: inactive

Q: What does the source list for `COc1ccc2c(C(=O)N(CC(=O)O)C(C)=O)cccc2c1C(F)(F)F`?
A: inhibition in vivo at 100 mg/kg/day (Rattus norvegicus [22]): 36%; inhibition [7]: 61%; inhibition [8]: 91%; Inhibition (Rattus norvegicus [3]): 62%; inhibition in vivo at 100 mg/kg/day (Rattus norvegicus [23]): 39%; Inhibition (Rattus norvegicus [5]): 40%

Q: What does the source list for `CCOC(=O)N(CC(=O)O)C(=O)c1cccc2c(C(F)(F)F)c(OC)ccc12`?
A: inhibition in vivo at 97 mg/kg/day (Rattus norvegicus [24]): 90%; inhibition [7]: 81%; inhibition [8]: 98%; inhibition in vivo at 57 mg/kg/day (Rattus norvegicus [25]): 70%; Inhibition (Rattus norvegicus [3]): 88%; inhibition in vivo at 97 mg/kg/day (Rattus norvegicus [26]): 83%; inhibition in vivo at 57 mg/kg/day (Rattus norvegicus [27]): 56%; Inhibition (Rattus norvegicus [5]): 51%

Q: With `CSc1ccc2c(C(=S)N(C)CC(=O)O)cccc2c1C(F)(F)F` as the compound, how does the inhibition in vivo at 10 mg/kg/day (Rattus norvegicus [28]) read?
A: 26%

Q: And the inhibition in vivo at 27 mg/kg/day (Rattus norvegicus [29])?
A: 64%

Q: What about the inhibition [7] of the same compound?
A: 71%

Q: What about the inhibition [8] of the same compound?
A: 95%

Q: What about the Inhibition (Rattus norvegicus [3]) of the same compound?
A: 93%

Q: What about the inhibition in vivo at 27 mg/kg/day (Rattus norvegicus [30]) of the same compound?
A: 90%

Q: And the inhibition in vivo at 10 mg/kg/day (Rattus norvegicus [31])?
A: 86%

Q: What about the Inhibition (Rattus norvegicus [5]) of the same compound?
A: 72%

Q: `COc1ccc2c(/C(=N/C#N)N(C)CC(=O)O)cccc2c1C(F)(F)F` was tested. Which inhibition in vivo at 100 mg/kg/day (Rattus norvegicus [22]) did it give?
A: 61%

Q: And the inhibition [7]?
A: 80%

Q: What about the inhibition in vivo at 100 mg/kg/day (Rattus norvegicus [32]) of the same compound?
A: 72%

Q: What about the inhibition [8] of the same compound?
A: 81%

Q: What about the inhibition in vivo at 26 mg/kg/day (Rattus norvegicus [33]) of the same compound?
A: 30%

Q: And the Inhibition (Rattus norvegicus [12])?
A: 70%

Q: And the Inhibition (Rattus norvegicus [13])?
A: 81%

Q: What about the inhibition in vivo at 26 mg/kg/day (Rattus norvegicus [34]) of the same compound?
A: 44%
